# Test results published in ChEMBL document CHEMBL1127445, “Structure-activity study of 5-substituted 1-carbobenzoxy-2-iminohydantoins as potential anticonvulsant agents” (J Med Chem, 1994).
# The source made the active and inactive calls. The calls are words filed in the database; no cut-off is given here.
# Columns and labels:
# Mus musculus [1] = test: Tested for the ability to protect against maximal electroshock seizure test; NA= Not active up to 300 mg/kg; assay type: functional, organism-based; parameters: dose 300 mg/kg
# Outline: (§1)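 Adult male Swiss Webster mice (20–25 g) received drug ip (10 mL/kg) in normal saline or as a 1% CMC suspension. At least three dose groups of 4–8 mice were used, tested at 0.5 h. Maximal electroshock used a 50 mA current. ED50 is in mg/kg; time of peak effect was not determined; doses went up to 300 mg/kg.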
# Mus musculus [2] = test: Tested for the ability to protect against subcutaneous pentylenetetrazole seizure test; NA= Not active up to 300 mg/kg; assay type: functional, organism-based; parameters: dose 300 mg/kg
# Outline: (§2)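 Male Swiss Webster mice (20–25 g) were dosed ip (10 mL/kg; saline or 1% CMC suspension), with ≥3 groups of 4–8 mice. At 0.5 h, pentylenetetrazole 85 mg/kg was given sc into the neck fold, and mice were watched for 30 min. Protection meant absence of clonic spasms lasting ≥5 s. ED50 is in mg/kg; doses went up to 300 mg/kg.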
# Mus musculus [3] = test: Tested for the ability to protect against subcutaneous pentylenetetrazole seizure test; assay type: functional; conditions: sc; outline: as §2
# Mus musculus [4] = species on record: Mus musculus; test: Tested for the ability to protect against maximal electroshock seizure test; assay type: functional; outline: as §1
# Mus musculus [5] = test: Tested for the ability to protect against subcutaneous pentylenetetrazole seizure test; Activity at 300 mg/kg but ED50 cannot be estimated; assay type: functional, organism-based; parameters: dose 300 mg/kg; outline: as §2
# Mus musculus [6] = test: Anticonvulsant activity of the substance upon subcutaneous administration in pentylenetetrazole seizure test in mice; NA= Not active; assay type: functional, organism-based
# Mus musculus [7] = test: Anticonvulsant activity of the substance upon subcutaneous administration in pentylenetetrazole seizure test in mice; assay type: functional; conditions: ip, in the assay text read “upon intraperitoneal administration” for “upon subcutaneous administration”
# Outline: (§3)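 Phase II quantification in mice was run by the NIH ADD Program. Compounds were given ip, and ED50 (mg/kg) was read at the time of peak effect. The protective index is TD50 (rotorod ataxia) divided by ED50 in the MES or scMET test.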
# Mus musculus [8] = test: Intraperitoneal anticonvulsant activity in the maximal electroshock seizure test expressed as median effective dose in phase II trial in mice; conditions: ip
# [9] = Tested for median toxic dose in rotarod ataxia test for neurological toxicity in mice; assay type: organism-based; conditions: mouse, in vivo
# Outline: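 Neurotoxicity was measured in mice by the NIH ADD Program using the rotorod ataxia test. Drug was given ip, and the median toxic dose (mg/kg) was measured at the time of peak deficit.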
# [10] = Protective index is the ratio between TD50 and ED50 values in subcutaneous pentylenetetrazole seizure test (scMET); assay type: functional; outline: as §3
# [11] = Protective index is the ratio between TD50 and ED50 values in maximal electroshock seizure test (MES); assay type: functional; outline: as §3
# Mus musculus [12] = test: Tested for the ability to protect against maximal electroshock seizure test; Activity at 300 mg/kg, but ED50 cannot be estimated; assay type: functional, organism-based; parameters: dose 300 mg/kg; outline: as §1
# Mus musculus [13] = test: Tested for the ability to protect against subcutaneous pentylenetetrazole seizure test; Previously tested; assay type: functional; conditions: sc
# Mus musculus [14] = test: Tested for the ability to protect against subcutaneous pentylenetetrazole seizure test; Activity at 300 mg/kg but ED50 can not be estimated; assay type: functional, organism-based; parameters: dose 300 mg/kg; outline: as §2
# Mus musculus [15] = test: Anticonvulsant activity in the in the subcutaneous pentylenetetrazole seizure test in the mice; assay type: functional; conditions: sc; outline: as §3
smiles,measurement,setting,value
NC(=O)CC[C@H]1C(=O)N=C(N)N1C(=O)OCc1ccccc1,ED50,Mus musculus [1],inactive
same,ED50,Mus musculus [2],inactive
CCC[C@@H]1C(=O)N=C(N)N1C(=O)OCc1ccccc1,ED50,Mus musculus [3],374 mg/kg
same,ED50,Mus musculus [1],inactive
CC1(C)C(=O)N=C(N)N1C(=O)OCc1ccccc1,ED50,Mus musculus [4],228 mg/kg
same,ED50,Mus musculus [2],inactive
CSCC[C@H]1C(=O)N=C(N)N1C(=O)OCc1ccccc1,ED50,Mus musculus [1],inactive
same,ED50,Mus musculus [2],inactive
C[C@H]1C(=O)N=C(N)N1C(=O)OCc1ccccc1,ED50,Mus musculus [4],171 mg/kg
same,ED50,Mus musculus [2],inactive
NC1=NC(=O)[C@H](Cc2c[nH]c3ccccc23)N1C(=O)OCc1ccccc1,ED50,Mus musculus [1],inactive
same,ED50,Mus musculus [5],Activity
O=C1NC(=O)C(c2ccccc2)(c2ccccc2)N1,ED50,Mus musculus [6],inactive
CCC[C@H]1C(=O)N=C(N)N1C(=O)OCc1ccccc1,ED50,Mus musculus [7],141 mg/kg
same,ED50,Mus musculus [8],80.2 mg/kg
same,TD50,[9],188 mg/kg
same,ED50,Mus musculus [4],53.3 mg/kg
same,ED50,Mus musculus [3],141 mg/kg
same,PI,[10],1.3
same,PI,[11],2.3
NC1=NC(=O)CN1C(=O)OCc1ccccc1,ED50,Mus musculus [12],Activity
same,ED50,Mus musculus [2],inactive
CC(C)C[C@H]1C(=O)N=C(N)N1C(=O)OCc1ccccc1,ED50,Mus musculus [8],98.6 mg/kg
same,ED50,Mus musculus [13],141 mg/kg
same,PI,[10],2.5
same,PI,[11],3.5
CCCC[C@H]1C(=O)N=C(N)N1C(=O)OCc1ccccc1,ED50,Mus musculus [4],> 1000 mg/kg
same,ED50,Mus musculus [14],Activity
CC[C@H]1C(=O)N=C(N)N1C(=O)OCc1ccccc1,ED50,Mus musculus [8],99.5 mg/kg
same,TD50,[9],< 500 mg/kg
same,ED50,Mus musculus [4],69.2 mg/kg
same,ED50,Mus musculus [3],223 mg/kg
same,ED50,Mus musculus [15],< 500 mg/kg
C=CC[C@H]1C(=O)N=C(N)N1C(=O)OCc1ccccc1,ED50,Mus musculus [4],53.3 mg/kg
same,ED50,Mus musculus [3],193 mg/kg
CC(C)[C@H]1C(=O)N=C(N)N1C(=O)OCc1ccccc1,ED50,Mus musculus [4],51.9 mg/kg
same,ED50,Mus musculus [14],Activity
NC1=NC(=O)[C@H](CSCc2ccccc2)N1C(=O)OCc1ccccc1,ED50,Mus musculus [1],inactive
same,ED50,Mus musculus [2],inactive
CCC(C)[C@H]1C(=O)N=C(N)N1C(=O)OCc1ccccc1 (stereo partly drawn),ED50,Mus musculus [4],74.4 mg/kg
same,ED50,Mus musculus [3],176 mg/kg
NC1=NC(=O)[C@H](Cc2ccccc2)N1C(=O)OCc1ccccc1,ED50,Mus musculus [1],inactive
same,ED50,Mus musculus [13],> 1000 mg/kg
